Screening data from PubChem.
This is a sample that favours compounds with a hit; in the whole collection about 2% have one here.
CAL PDZ FP-1: CAL PDZ peptide-binding inhibitors, primary screen, biochemical, fluorescence polarization, Cer-tagged CAL PDZ, HTS | Golgi-associated PDZ and coiled-coil motif-containing protein (Homo sapiens), Q9HD26 | purified CAL PDZ, TMR-peptide fluorescence polarization, 1 h | inhibition, % at 20 µM | 0.02% of 330,000 active | AID 504414, 2011;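 active = highest replicate inhibition of at least 40%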;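 note: plate controls were DMSO neutral control wells for no effect and unlabeled competitor peptide control wells for full effect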
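Test system: purified CerCALP PDZ construct; Compound dosing: one concentration, 20 µM compound; Also added: TMR-labelled reporter peptide T*-PRC34 bound in PDZ groove; Read-out: inhibition from polarization loss; Controls: unlabelled peptide and DMSO controls; Signal: FP readout, S and P plane fluorescence; Incubation: 1 h at RT.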
CAL PDZ FP-2: untagged CAL PDZ binding inhibitors, primary screen, biochemical, fluorescence polarization, HTS. AID 602252, 2012. Golgi-associated PDZ and coiled-coil motif-containing protein (Homo sapiens), Q9HD26. purified CAL PDZ, TMR-peptide fluorescence polarization, 1 h. 0.92% of 300,000 active. inhibition, % at 24.9 µM;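 active = mean inhibition of at least 30% with at least half of replicates also reaching 30%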;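 note: 0% = DMSO neutral control and 100% = excess unlabeled competitor peptide PRC23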
PKA-R2B act: activators of PKA-R2B holoenzyme, primary screen, biochemical, fluorescence polarization, Cy5-IP20, human; PKA-R2B holoenzyme dissociation; R2B truncated from residue 108, S112A mutant; 0% DMSO only, 100% 113 µM cGMP; activation, % at 11.4 µM; 0.079% of 340,000 active;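 active = activation above a cutoff set at the mean over all compounds plus 3 SD, cut at about 18% in these data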;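 note: higher means more holoenzyme dissociation and a rise in polarization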
Target sequence (P31323 whole entry, looked up, other chains not shown, the tested form may be a part): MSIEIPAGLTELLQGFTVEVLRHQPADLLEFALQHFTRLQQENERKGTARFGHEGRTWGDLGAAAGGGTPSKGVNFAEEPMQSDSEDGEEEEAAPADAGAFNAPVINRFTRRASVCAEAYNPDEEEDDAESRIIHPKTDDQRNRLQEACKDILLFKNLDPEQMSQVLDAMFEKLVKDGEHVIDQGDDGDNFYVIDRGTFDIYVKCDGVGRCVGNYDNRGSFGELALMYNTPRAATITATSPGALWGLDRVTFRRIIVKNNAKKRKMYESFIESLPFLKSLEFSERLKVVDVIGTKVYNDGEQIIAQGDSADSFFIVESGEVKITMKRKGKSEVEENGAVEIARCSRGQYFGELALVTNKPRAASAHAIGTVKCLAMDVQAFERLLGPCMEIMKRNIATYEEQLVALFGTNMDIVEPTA
dFosB act: activators of delta FosB homodimer, primary screen, biochemical, fluorescence polarization, TAMRA-CDK5 oligo, single point; Protein FosB (Mus musculus), P13346; purified delta FosB; percent of positive-control signal above neutral wells; activation, % at 25 µM; 0.99% of 340,000 active;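 active = mean activation above about 17%, with every replicate also reaching it, limit read from the data, passing the limit was not always enough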
NTR1 agonist: agonists of human NTR1, primary screen, imaging, U2OS cells, beta-arrestin-GFP, high content; activation, % at 20 µM; Neurotensin receptor type 1 (Homo sapiens), P30989; AID 493036, 2011; 0.17% of 330,000 active; NTR1-U2OS beta-arrestin-GFP spot imaging, agonist mode;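 active = activation at or above 40% of the spot to cytoplasm intensity ratio, with at least 20 cells analyzed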;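 note: 0% = DMSO without peptide and 100% = 100 nM NTR1 peptide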
PKA-R1A activ: activators of PKA-R1A holoenzyme, primary screen, biochemical, fluorescence polarization, Cy5-IP20, bovine R1A, mouse PKAc | 0.083% of 340,000 active | activation, % at 11.4 µM | PKA-R1A dissociation; scaled: DMSO 0%, 113 µM cGMP 100% | cAMP-dependent protein kinase type I-alpha regulatory subunit (Bos taurus) + …;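 active = percent activation above the mean of all tested compounds plus 3 SD, cut at about 19% in these data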;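 note: higher means more PKAc released from R1A so a rise in polarization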
An asterisk follows results filed as active.

`Cc1ccc(/C=C2/Sc3ccccc3N(CC(=O)NCC3CCCO3)C2=O)cc1` (centres undefined) gave CAL PDZ FP-1 -1.2, CAL PDZ FP-2 184.1*, PKA-R2B act 0.2, dFosB act -11.5, NTR1 agonist 3.8 and PKA-R1A activ -0.6.
CC(C)(C)CC(=O)NCCCN1CCOCC1 was read as CAL PDZ FP-1 3.8, CAL PDZ FP-2 36.9*, PKA-R2B act -6.2, dFosB act 3.2, NTR1 agonist -0.5 and PKA-R1A activ 3.4.
Screening COc1ccccc1-n1cc(-c2ccc([N+](=O)[O-])cc2)[nH]c1=S returned CAL PDZ FP-1 0.8, CAL PDZ FP-2 62.7*, PKA-R2B act 3.0, dFosB act -0.2, NTR1 agonist 0.7 and PKA-R1A activ -2.1.
`CCCCn1c(N)c(N(CCC(C)C)C(=O)CSc2nncn2-c2ccccc2)c(=O)[nH]c1=O` gave CAL PDZ FP-1 -0.5, CAL PDZ FP-2 47.6*, PKA-R2B act 3.5, dFosB act -3.5, NTR1 agonist 3.0 and PKA-R1A activ -2.3.
Screening Cc1nn(-c2ccccn2)c2c1C(c1ccsc1)C1=C(CCCC1=O)N2 (centres undefined) returned CAL PDZ FP-1 -1.1, CAL PDZ FP-2 -3.1, PKA-R2B act -0.4, dFosB act -9.0, NTR1 agonist 2.3 and PKA-R1A activ 0.6.
Screening CCN(Cc1ccccc1)S(=O)(=O)c1ccc(C(=O)N(CCCN(C)C)c2nc3cc4c(cc3s2)OCCO4)cc1 returned CAL PDZ FP-1 -5.9, CAL PDZ FP-2 0.4, PKA-R2B act -20.1, dFosB act 42.2*, NTR1 agonist 31.4 and PKA-R1A activ -1.3.
Screening CC(C)n1c(CN2CCN(C(=O)c3ccco3)CC2)nc2c1c(=O)n(C)c(=O)n2C returned CAL PDZ FP-1 -2.3, CAL PDZ FP-2 -5.5, PKA-R2B act -1.8, dFosB act -0.1, NTR1 agonist 0.1 and PKA-R1A activ -5.3.
`CC1COC(=C2C(=O)OCC2C)C1` (centres undefined) gave PKA-R2B act -3.2 and PKA-R1A activ 4.6.
For CN(C)CCCN(Cc1ccccc1)C(=S)Nc1cccc(C(F)(F)F)c1 the results were CAL PDZ FP-1 0.3, CAL PDZ FP-2 -2.2, PKA-R2B act 1.3, dFosB act -7.6, NTR1 agonist -0.1 and PKA-R1A activ -9.2.
CC(=O)OCC(=O)C1(O)CCC2C3CC(F)C4=CC(=O)CCC4(C)C3C(O)CC21C (centres undefined) was read as CAL PDZ FP-1 0.9, CAL PDZ FP-2 85.6*, PKA-R2B act 1.6, dFosB act 6.7 and PKA-R1A activ 1.4.
Cc1ccc(S(=O)(=O)N(C)C(C)CCc2ccco2)cc1 (centres undefined) was read as CAL PDZ FP-1 -1.0, CAL PDZ FP-2 active, PKA-R2B act 3.6, dFosB act -4.1, NTR1 agonist 4.3 and PKA-R1A activ -16.3.
Screening CCCCCN1CSC(=S)N(Cc2ccccc2)C1 returned CAL PDZ FP-1 -0.2, CAL PDZ FP-2 46.3*, PKA-R2B act -3.0, dFosB act -10.7, NTR1 agonist 2.2 and PKA-R1A activ 3.9.
O=C(/C=C/c1cc[n+](CC(=O)c2ccc3cccc4c3c2CC4)cc1)c1ccc2cccc3c2c1CC3 was read as CAL PDZ FP-1 -2.0, CAL PDZ FP-2 -1.3, PKA-R2B act 16.4, dFosB act 147.2*, NTR1 agonist 0.7 and PKA-R1A activ 15.1.
`CCN(CC)CCNc1ccc(CO)c2oc3cc(Cl)ccc3c(=O)c12` gave PKA-R2B act -3.3 and PKA-R1A activ -6.3.
`N#C/C(=C\c1c(N2CCCCC2)nc2ccccn2c1=O)S(=O)(=O)c1ccccc1` gave CAL PDZ FP-1 -6.2, CAL PDZ FP-2 54.6*, PKA-R2B act -4.8, dFosB act 2.0, NTR1 agonist 9.1 and PKA-R1A activ -0.5.
Screening CN(C)CCCN(C(=O)c1ccc(S(=O)(=O)N(C)C2CCCCC2)cc1)c1nc2ccc(F)cc2s1 returned CAL PDZ FP-1 -0.8, CAL PDZ FP-2 -18.1, PKA-R2B act -4.3, dFosB act 2.7, NTR1 agonist 17.2 and PKA-R1A activ 7.3.
For O=c1c2ccccc2oc2cc(Br)ccc12 the results were CAL PDZ FP-1 -1.0, CAL PDZ FP-2 89.3*, PKA-R2B act 6.5, dFosB act -14.2 and PKA-R1A activ -5.7.
`Cc1noc(C)c1CSCC(=O)Nc1cc(S(=O)(=O)N2CCOCC2)ccc1OC(C)C` gave CAL PDZ FP-1 -0.8, CAL PDZ FP-2 4.3, PKA-R2B act 1.2, dFosB act -4.7, NTR1 agonist 0.7 and PKA-R1A activ -14.4.
For O=C(N/N=C/c1ccc(N2CCOCC2)s1)c1ccccc1Br the results were CAL PDZ FP-1 -1.8, CAL PDZ FP-2 -1.7, PKA-R2B act -6.4, dFosB act -2.1, NTR1 agonist -1.5 and PKA-R1A activ 1.0.
c1cncc(CSc2ccc(-c3ccc4c(c3)OCO4)nn2)c1 was read as CAL PDZ FP-1 -2.4, CAL PDZ FP-2 46.2*, PKA-R2B act -9.2, dFosB act -14.6, NTR1 agonist 3.8 and PKA-R1A activ 3.3.
`O=C(COC(=O)C1CCC(N2C(=O)C3C4CCC(C4)C3C2=O)CC1)c1ccc(F)cc1` (centres undefined) gave CAL PDZ FP-1 -0.3, CAL PDZ FP-2 79.0*, PKA-R2B act -12.3, dFosB act -3.3, NTR1 agonist -0.5 and PKA-R1A activ 4.2.
`Cc1cc(C(=O)Nc2ccccc2C(=O)O)c(C)o1` gave CAL PDZ FP-1 -0.7, CAL PDZ FP-2 2.6, PKA-R2B act -11.5, dFosB act -7.7, NTR1 agonist 0.3 and PKA-R1A activ -1.7.
`COc1ccc(NS(=O)(=O)c2cc3c4c(c2)C(C)C(=O)N4CCC3)cc1` (centres undefined) gave CAL PDZ FP-1 -3.4, CAL PDZ FP-2 -1.6, PKA-R2B act 9.8, dFosB act -4.8, NTR1 agonist 2.1 and PKA-R1A activ -1.0.
`Cc1ccc(NC(=O)Cn2nnc(C(=O)NCc3cccs3)c2N)cc1` gave CAL PDZ FP-1 -0.7, CAL PDZ FP-2 -1.9, PKA-R2B act -2.8, dFosB act 14.8, NTR1 agonist -2.0 and PKA-R1A activ -8.4.
O=C(CCN1CCOCC1)Nc1cc(C(=O)Nc2ccc(Cl)cc2)ccc1N1CC2CC(C1)c1cccc(=O)n1C2 (centres undefined) was read as CAL PDZ FP-1 -2.8, CAL PDZ FP-2 62.3*, PKA-R2B act -9.5, dFosB act -7.0, NTR1 agonist 1.2 and PKA-R1A activ -14.1.
